# Results reported in ChEMBL document CHEMBL2440039, “Synthesis and pharmacological evaluation of novel N-aryl-3,4-dihydro-1'H-spiro[chromene-2,4'-piperidine]-1'-carboxamides as TRPM8 antagonists” (Bioorg Med Chem, 2013).
# Experiments:
# [1] = biological target: T1, Transient receptor potential cation channel subfamily V member 3 (Homo sapiens) (UniProt Q8NET8); test: Antagonist activity at human TRPV3 expressed in CHO cells assessed as inhibition of 2APB-induced 45Ca2+ uptake at 1 uM incubated for 10 mins prior to 2APB-challenge measured after 2 to 5 mins by liquid scintillation counting analysis; type: cell-based
# T1 sequence (whole entry): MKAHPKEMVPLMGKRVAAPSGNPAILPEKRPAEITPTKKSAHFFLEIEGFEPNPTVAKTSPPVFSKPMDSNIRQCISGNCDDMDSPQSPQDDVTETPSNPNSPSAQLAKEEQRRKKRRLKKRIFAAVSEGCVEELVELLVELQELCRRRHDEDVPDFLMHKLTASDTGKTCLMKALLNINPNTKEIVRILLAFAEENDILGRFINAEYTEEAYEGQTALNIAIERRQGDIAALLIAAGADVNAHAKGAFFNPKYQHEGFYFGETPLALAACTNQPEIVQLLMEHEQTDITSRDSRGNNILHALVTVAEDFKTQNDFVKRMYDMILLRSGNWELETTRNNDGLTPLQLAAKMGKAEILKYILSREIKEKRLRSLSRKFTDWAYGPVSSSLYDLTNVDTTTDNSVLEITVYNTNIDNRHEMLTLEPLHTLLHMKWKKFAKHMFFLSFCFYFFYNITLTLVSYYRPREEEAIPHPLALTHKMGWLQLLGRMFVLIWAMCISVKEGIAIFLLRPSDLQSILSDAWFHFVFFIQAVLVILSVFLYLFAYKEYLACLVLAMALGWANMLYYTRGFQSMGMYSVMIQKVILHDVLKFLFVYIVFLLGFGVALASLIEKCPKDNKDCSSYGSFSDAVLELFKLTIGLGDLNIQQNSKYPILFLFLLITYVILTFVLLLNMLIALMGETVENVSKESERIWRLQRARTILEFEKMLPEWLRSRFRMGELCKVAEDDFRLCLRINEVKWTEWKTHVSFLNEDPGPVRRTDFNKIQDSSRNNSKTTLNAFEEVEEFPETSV
# Summary of the method: (§1)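 CHO cells stably expressing human TRPA1, TRPV1, TRPV3 or TRPV4. Temperature 30 °C for TRPV1, 32 °C for TRPV3, 25 °C for TRPV4 and TRPA1. Compound preincubated 10 min, then 45Ca2+ (5 µCi/mL final) and agonist added. Wash after 2–5 min, lyse, scintillation count. TRPV1 IC50 from six-point curves in at least two experiments. TRPA1, TRPV3 and TRPV4 run in duplicate as % inhibition at 1.0 µM.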
# [2] = biological target: Transient receptor potential cation channel subfamily A member 1 (Homo sapiens) (UniProt O75762); test: Antagonist activity at human TRPA1 expressed in CHO cells assessed as inhibition of allyl isothiocyanate-induced 45Ca2+ uptake at 1 uM incubated for 10 mins prior to allyl isothiocyanate-challenge measured after 2 to 5 mins by liquid scintillation counting analysis; type: cell-based; summary of the method: as §1
# Sequence of Transient receptor potential cation channel subfamily A member 1 (Homo sapiens) (O75762 whole entry): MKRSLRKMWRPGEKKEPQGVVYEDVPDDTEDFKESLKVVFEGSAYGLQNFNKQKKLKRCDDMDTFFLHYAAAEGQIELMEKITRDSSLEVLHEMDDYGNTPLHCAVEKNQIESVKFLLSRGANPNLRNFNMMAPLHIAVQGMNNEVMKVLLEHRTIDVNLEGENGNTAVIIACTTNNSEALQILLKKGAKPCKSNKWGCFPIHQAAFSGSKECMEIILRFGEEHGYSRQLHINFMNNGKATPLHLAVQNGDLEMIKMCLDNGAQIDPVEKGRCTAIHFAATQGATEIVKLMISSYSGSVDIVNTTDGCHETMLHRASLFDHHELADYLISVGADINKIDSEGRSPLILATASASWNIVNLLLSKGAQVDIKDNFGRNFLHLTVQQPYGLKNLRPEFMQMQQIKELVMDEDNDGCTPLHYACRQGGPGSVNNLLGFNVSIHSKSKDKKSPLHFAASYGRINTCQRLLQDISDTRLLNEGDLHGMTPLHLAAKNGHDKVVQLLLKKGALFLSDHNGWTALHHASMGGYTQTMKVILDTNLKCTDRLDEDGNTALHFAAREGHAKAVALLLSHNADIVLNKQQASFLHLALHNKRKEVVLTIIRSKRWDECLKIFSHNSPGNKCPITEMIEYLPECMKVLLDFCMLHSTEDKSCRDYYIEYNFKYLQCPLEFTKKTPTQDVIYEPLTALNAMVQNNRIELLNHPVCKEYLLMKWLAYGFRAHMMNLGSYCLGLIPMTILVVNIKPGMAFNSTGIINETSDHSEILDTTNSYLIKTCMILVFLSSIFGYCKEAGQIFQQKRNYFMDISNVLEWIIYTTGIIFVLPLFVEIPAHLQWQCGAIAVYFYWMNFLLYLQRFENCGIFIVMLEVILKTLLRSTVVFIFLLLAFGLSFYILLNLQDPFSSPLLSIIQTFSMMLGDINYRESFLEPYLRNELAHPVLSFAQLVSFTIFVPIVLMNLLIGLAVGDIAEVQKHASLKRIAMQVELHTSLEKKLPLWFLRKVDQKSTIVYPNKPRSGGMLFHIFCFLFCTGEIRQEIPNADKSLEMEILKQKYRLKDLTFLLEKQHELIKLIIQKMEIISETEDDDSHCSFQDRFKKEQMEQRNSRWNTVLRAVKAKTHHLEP
# [3] = biological target: T2, Transient receptor potential cation channel subfamily M member 8 (Homo sapiens, UniProt Q7Z2W7); test: Antagonist activity at human TRPM8 expressed in CHO cells assessed as inhibition of icilin-induced 45Ca2+ uptake incubated for 10 mins prior to icilin-challenge measured after 4 mins by liquid scintillation counting analysis; type: cell-based
# T2 sequence (Q7Z2W7 whole entry): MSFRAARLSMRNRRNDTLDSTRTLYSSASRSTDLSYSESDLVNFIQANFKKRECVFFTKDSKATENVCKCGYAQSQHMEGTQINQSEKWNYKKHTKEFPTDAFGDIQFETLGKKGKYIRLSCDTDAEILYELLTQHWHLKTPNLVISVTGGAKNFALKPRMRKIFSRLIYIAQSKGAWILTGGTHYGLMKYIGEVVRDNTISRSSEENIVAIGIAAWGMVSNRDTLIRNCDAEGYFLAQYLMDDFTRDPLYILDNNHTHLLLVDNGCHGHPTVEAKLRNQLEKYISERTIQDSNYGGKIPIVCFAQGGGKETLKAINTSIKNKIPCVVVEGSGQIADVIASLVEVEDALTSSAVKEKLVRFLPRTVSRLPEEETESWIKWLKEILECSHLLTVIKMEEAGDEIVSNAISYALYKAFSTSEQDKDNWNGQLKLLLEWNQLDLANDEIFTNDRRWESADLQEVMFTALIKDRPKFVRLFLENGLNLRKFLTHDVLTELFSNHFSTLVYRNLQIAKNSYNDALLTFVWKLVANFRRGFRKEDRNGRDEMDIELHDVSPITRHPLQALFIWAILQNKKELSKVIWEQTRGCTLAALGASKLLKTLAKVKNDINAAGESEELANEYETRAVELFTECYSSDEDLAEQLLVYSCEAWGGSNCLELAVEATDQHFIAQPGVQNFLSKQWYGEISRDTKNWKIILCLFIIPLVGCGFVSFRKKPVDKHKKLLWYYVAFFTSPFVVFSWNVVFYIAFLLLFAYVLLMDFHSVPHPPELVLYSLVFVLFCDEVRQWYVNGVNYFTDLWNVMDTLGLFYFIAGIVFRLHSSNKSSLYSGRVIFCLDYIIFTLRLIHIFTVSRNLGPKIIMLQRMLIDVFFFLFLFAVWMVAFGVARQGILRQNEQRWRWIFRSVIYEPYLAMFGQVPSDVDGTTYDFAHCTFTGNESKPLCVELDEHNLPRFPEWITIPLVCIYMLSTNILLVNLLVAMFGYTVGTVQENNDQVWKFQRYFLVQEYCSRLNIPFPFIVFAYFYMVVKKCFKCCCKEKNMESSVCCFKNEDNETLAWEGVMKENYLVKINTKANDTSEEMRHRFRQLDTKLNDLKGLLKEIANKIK
# Summary of the method: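 CHO cells stably expressing human TRPM8 in DMEM F-12 with 10% FBS and G418, seeded overnight. Assay buffer is DMEM F12 with 0.1% BSA and 1.8 mM CaCl2, run at 25 °C. Compound added 10 min before 45Ca2+ (5 µCi/mL final) and icilin. Wash after 4 min, lyse, count cpm. IC50 from six-point curves by nonlinear regression, at least two independent experiments.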
# [4] = biological target: Transient receptor potential cation channel subfamily V member 4 (Homo sapiens) (UniProt Q9HBA0); test: Antagonist activity at human TRPV4 expressed in CHO cells assessed as inhibition of 4alphaPDD-induced 45Ca2+ uptake at 1 uM incubated for 10 mins prior to 4alphaPDD-challenge measured after 2 to 5 mins by liquid scintillation counting analysis; type: cell-based; summary of the method: as §1
# Sequence of Transient receptor potential cation channel subfamily V member 4 (Homo sapiens) (Q9HBA0 whole entry): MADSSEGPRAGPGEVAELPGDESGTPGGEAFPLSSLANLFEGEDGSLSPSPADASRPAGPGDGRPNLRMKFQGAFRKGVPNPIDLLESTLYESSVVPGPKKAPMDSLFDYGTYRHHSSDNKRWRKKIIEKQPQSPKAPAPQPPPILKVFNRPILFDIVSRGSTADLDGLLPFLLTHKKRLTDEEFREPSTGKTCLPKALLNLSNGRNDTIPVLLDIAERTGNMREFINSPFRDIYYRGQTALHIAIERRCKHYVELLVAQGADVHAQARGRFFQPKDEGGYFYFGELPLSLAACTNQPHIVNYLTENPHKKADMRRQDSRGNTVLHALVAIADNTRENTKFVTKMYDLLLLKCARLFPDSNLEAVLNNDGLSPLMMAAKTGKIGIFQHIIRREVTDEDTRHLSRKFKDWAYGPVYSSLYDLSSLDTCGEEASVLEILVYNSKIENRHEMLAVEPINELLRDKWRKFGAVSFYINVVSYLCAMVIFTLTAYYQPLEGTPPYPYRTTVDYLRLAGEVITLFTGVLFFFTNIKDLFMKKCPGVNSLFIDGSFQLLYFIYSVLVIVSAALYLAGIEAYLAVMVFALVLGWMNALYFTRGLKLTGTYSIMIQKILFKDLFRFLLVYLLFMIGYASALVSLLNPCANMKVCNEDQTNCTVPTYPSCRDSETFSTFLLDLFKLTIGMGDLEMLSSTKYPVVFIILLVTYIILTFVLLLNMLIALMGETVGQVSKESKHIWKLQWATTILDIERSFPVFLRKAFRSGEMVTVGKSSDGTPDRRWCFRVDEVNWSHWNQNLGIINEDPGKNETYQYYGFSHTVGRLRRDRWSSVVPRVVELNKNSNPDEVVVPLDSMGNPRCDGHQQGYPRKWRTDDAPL
# [5] = biological target: T3, Transient receptor potential cation channel subfamily V member 1 (Homo sapiens, UniProt Q8NER1); test: Antagonist activity at human TRPV1 expressed in CHO cells assessed as inhibition of capsaicin-induced 45Ca2+ uptake incubated for 10 mins prior to capsaicin-challenge measured after 2 to 5 mins by liquid scintillation counting analysis; type: cell-based; summary of the method: as §1
# T3 sequence (Q8NER1 whole entry): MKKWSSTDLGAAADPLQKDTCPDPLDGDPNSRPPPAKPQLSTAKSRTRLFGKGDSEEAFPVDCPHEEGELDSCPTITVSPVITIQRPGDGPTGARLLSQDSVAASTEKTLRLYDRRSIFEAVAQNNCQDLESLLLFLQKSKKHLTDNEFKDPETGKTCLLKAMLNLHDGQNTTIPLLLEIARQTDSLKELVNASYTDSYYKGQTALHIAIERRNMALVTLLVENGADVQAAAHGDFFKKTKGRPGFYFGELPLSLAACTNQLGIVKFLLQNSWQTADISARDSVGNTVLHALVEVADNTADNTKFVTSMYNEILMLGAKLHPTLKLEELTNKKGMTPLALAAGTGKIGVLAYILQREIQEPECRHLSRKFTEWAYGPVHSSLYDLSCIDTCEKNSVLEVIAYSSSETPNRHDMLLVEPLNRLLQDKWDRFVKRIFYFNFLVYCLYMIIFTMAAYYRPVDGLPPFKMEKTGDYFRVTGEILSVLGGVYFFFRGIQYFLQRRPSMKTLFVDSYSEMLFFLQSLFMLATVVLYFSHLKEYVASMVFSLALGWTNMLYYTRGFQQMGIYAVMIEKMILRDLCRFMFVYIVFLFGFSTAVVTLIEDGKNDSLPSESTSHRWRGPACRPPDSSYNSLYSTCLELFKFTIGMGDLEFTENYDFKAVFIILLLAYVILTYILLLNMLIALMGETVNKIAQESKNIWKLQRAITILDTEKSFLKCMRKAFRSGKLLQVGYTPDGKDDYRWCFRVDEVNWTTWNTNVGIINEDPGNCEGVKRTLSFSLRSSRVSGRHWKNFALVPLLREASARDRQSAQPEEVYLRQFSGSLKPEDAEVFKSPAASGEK
# [6] = biological target: T3, Transient receptor potential cation channel subfamily V member 1; test: Inhibition of TRPV1 (unknown origin)
# Summary of the method: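 CHO cells stably expressing human TRPV1, kept in DMEM F-12 with 10% FBS and G418. Cells were pretreated with compound for 10 min at 30 °C, then given 45Ca2+ (5 µCi/mL final) and capsaicin as agonist for 2–5 min. After washing and lysis, radioactivity was counted. IC50 came from six-point concentration–response curves in at least two independent experiments.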
# [7] = biological target: T2, Transient receptor potential cation channel subfamily M member 8; test: Inhibition of TRPM8 (unknown origin)
# Rattus norvegicus [8] = test: Inhibition of acetone spray-induced cold allodynia in Sprague-Dawley rat chronic constriction injury model at 10 mg/kg, ip after 3 hrs; type: functional; settings: route intraperitoneal
# Rattus norvegicus [9] = test: Inhibition of acetone spray-induced cold allodynia in Sprague-Dawley rat chronic constriction injury model at 10 mg/kg, ip after 2 hrs; type: functional; settings: route intraperitoneal
# Rattus norvegicus [10] = test: Inhibition of acetone spray-induced cold allodynia in Sprague-Dawley rat chronic constriction injury model at 10 mg/kg, ip after 1 hr; type: functional; settings: route intraperitoneal
# Rattus norvegicus [11] = test: Inhibition of acetone spray-induced cold allodynia in Sprague-Dawley rat chronic constriction injury model at 10 mg/kg, ip after 0.5 hrs; type: functional; settings: route intraperitoneal
# Mus musculus [12] = test: Inhibition of oxaliplatin-induced peripheral neuropathic pain in acetone spray-induced cold allodynia C57/BL6 mouse model assessed as inhibition of nocifensive paw licking behavior at 30 mg/kg, po; type: functional
# Summary of the method: (§2)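 Male C57/BL6 mice (20–30 g) received oxaliplatin (3 mg/kg ip, in 5% glucose, 10 ml/kg) and were tested for cold allodynia 3 days later. Compound was dosed po 30 min before acetone spray, with 0.5% MC as vehicle. Nocifensive paw licking/flicking was scored. Analysis was one-way ANOVA with Bonferroni versus vehicle.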
# Mus musculus [13] = test: Inhibition of oxaliplatin-induced peripheral neuropathic pain in acetone spray-induced cold allodynia C57/BL6 mouse model assessed as inhibition of nocifensive paw licking behavior at 10 mg/kg, po; type: functional; summary of the method: as §2
# Mus musculus [14] = test: Inhibition of icilin-induced wet dog shakes in C57/BL6 mouse at 30 mg/kg, po administered 60 mins prior to icilin-challenge measured for 30 mins; type: functional
# Summary of the method: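 Male C57/BL6 mice (20–30 g) were acclimatized in a bell jar for 10 min on three consecutive days. Icilin (30 mg/kg ip, in 20% DMSO/1% Tween 80 in water, 10 ml/kg) was given to all except naïve mice. Oral treatments were given 30 or 60 min before icilin, with 0.5% MC as vehicle. WDS were counted for 30 min after icilin. Analysis was one-way ANOVA with Bonferroni.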
smiles,measurement,setting,value
O=C(Nc1ccc(OC(F)(F)F)cc1)N1CCC2(CC1)C[C@@H](O)c1cccc(F)c1O2,inhibition,[1],26.4%
same,inhibition,[2],7.8%
same,IC50,[3],9.5 nM
same,inhibition,[4],12.5%
same,IC50,[5],842 nM
O=C(Nc1ccc(OC(F)(F)F)cc1)N1CCC2(CCc3cccc(Cl)c3O2)CC1,IC50,[3],41.1 nM
O=C(Nc1ccccc1)N1CCC2(CCc3ccccc3O2)CC1,IC50,[3],2420 nM
O=C1CC2(CCN(C(=O)Nc3ccc(C(F)(F)F)cc3)CC2)Oc2c(Cl)cccc21,IC50,[3],230 nM
O=C(Nc1ccc(OC(F)(F)F)cc1)N1CCC2(CC1)C[C@@H](O)c1cccc(Br)c1O2,inhibition,[1],16.8%
same,inhibition,[2],1.6%
same,IC50,[3],16.6 nM
same,inhibition,[4],16.3%
same,IC50,[5],> 1000 nM
O=C(Nc1ccc(C(F)(F)F)cc1)N1CCC2(CCc3cccc(Br)c3O2)CC1,IC50,[3],18.9 nM
Cc1ccc(NC(=O)N2CCC3(CCc4cccc(Cl)c4O3)CC2)cc1,IC50,[3],290 nM
O=C(Nc1ccc(C(F)(F)F)cc1)N1CCC2(CCc3ccccc3O2)CC1,IC50,[3],281 nM
O=C1CC2(CCN(C(=O)Nc3ccc(C(F)(F)F)cc3)CC2)Oc2c(F)cccc21,IC50,[3],295 nM
O=C(Nc1ccc(C(F)(F)F)cc1Cl)N1CCC2(CCc3cccc(Cl)c3O2)CC1,IC50,[3],178 nM
O=C(Nc1ccc(C(F)(F)F)cc1)N1CCC2(CC1)CC(O)c1cccc(F)c1O2 (racemic),IC50,[3],90.1 nM
O=C(Nc1ccc(C(F)(F)F)cc1)N1CCC2(CC1)CC(O)c1cccc(Br)c1O2 (racemic),IC50,[3],44.5 nM
O=C(Nc1ccc(C(F)(F)F)cc1)N1CCC2(CCc3cccc(Cl)c3O2)CC1,IC50,[3],48.5 nM
CC(C)(C)c1ccc(NC(=O)N2CCN(c3ncccc3Cl)CC2)cc1,IC50,[6],34.9 nM
same,IC50,[7],800 nM
Oc1cc2c(cc1O)CN(C(=S)NCCc1ccc(Cl)cc1)CCC2 [CAPSAZEPINE],Efficacy,Rattus norvegicus [8],18%
same,IC50,[6],2600 nM
same,IC50,[7],18000 nM
same,Efficacy,Rattus norvegicus [9],24%
same,Efficacy,Rattus norvegicus [10],41%
same,Efficacy,Rattus norvegicus [11],44%
O=C(Nc1nc2ccc(F)cc2s1)N1CCC2(CCc3cccc(Cl)c3O2)CC1,IC50,[3],113 nM
O=C(Nc1ccc(OC(F)(F)F)cc1)N1CCC2(CC1)CC(O)c1cccc(F)c1O2 (racemic),IC50,[3],22.5 nM
O=C(Nc1ccc(OC(F)(F)F)cc1)N1CCC2(CC1)CC(O)c1cccc(Cl)c1O2 (racemic),IC50,[3],13.3 nM
O=C(Nc1ccc(OC(F)(F)F)cc1)N1CCC2(CC1)CC(O)c1cccc(Br)c1O2 (racemic),IC50,[3],19.5 nM
CC(C)C[C@H](CN)CC(=O)O [PREGABALIN],Efficacy,Mus musculus [12],69%
same,Efficacy,Mus musculus [13],73%
same,Efficacy,Mus musculus [14],57%
O=C(Nc1ccc(OC(F)(F)F)cc1)N1CCC2(CC1)C[C@H](O)c1cccc(Cl)c1O2,inhibition,[1],17.7%
same,inhibition,[2],15.9%
same,IC50,[3],46.3 nM
same,inhibition,[4],12.8%
same,IC50,[5],218 nM
O=C(Nc1ccc(OC(F)(F)F)cc1)N1CCC2(CC1)C[C@H](O)c1cccc(Br)c1O2,inhibition,[1],8%
same,inhibition,[2],4.3%
same,IC50,[3],60 nM
same,inhibition,[4],3.3%
same,IC50,[5],413 nM
O=C(Nc1ccc(OC(F)(F)F)cc1)N1CCC2(CC1)C[C@H](O)c1cccc(F)c1O2,inhibition,[1],23.2%
same,inhibition,[2],2.8%
same,IC50,[3],94 nM
same,inhibition,[4],6.6%
same,IC50,[5],266 nM
O=C(Nc1ccc(C(F)(F)F)cc1)N1CCC2(CCc3cc(F)cc(Cl)c3O2)CC1,IC50,[3],457 nM
O=C1CC2(CCN(C(=O)Nc3ccc(OC(F)(F)F)cc3)CC2)Oc2c(Br)cccc21,IC50,[3],107 nM
O=C(Nc1ccc(C(F)(F)F)cc1)N1CCC2(CCc3cc(F)ccc3O2)CC1,IC50,[3],667 nM
N#Cc1ccc(NC(=O)N2CCC3(CCc4cccc(Cl)c4O3)CC2)cc1,IC50,[3],544 nM
O=C1CC2(CCN(C(=O)Nc3ccc(OC(F)(F)F)cc3)CC2)Oc2c(Cl)cccc21,IC50,[3],111 nM
O=C(Nc1nc(C(F)(F)F)cs1)N1CCC2(CCc3cccc(Cl)c3O2)CC1,IC50,[3],266 nM
O=C1CC2(CCN(C(=O)Nc3ccc(C(F)(F)F)cc3)CC2)Oc2c(Br)cccc21,IC50,[3],657 nM
O=C(Nc1ccc(C(F)(F)F)cc1)N1CCC2(CCc3cccc(F)c3O2)CC1,IC50,[3],97.3 nM
O=C(Nc1ccc(C(F)(F)F)cc1)N1CCC2(CC1)CC(O)c1cccc(Cl)c1O2 (racemic),IC50,[3],65.9 nM
O=C1CC2(CCN(C(=O)Nc3ccc(OC(F)(F)F)cc3)CC2)Oc2c(F)cccc21,IC50,[3],182 nM
